Measurements taken from article PMC4804314 (Pharmacology Research & Perspectives, 2016).
Where two headings read alike, the source gives them in different places. Marks after values point to notes of the source that are not given here.

Columns and labels:
[1] = ref Becker et al. 2015, cited from earlier work
[2] = tested on: sandwich‐cultured hepatocytes; experiment: Cytotoxicity test with lactate dehydrogenase; format: cell-based; conditions: 250 μmol/L, up to 24 h
[3] = Excretion of total radioactivity in monkey; format: in vivo, Cynomolgus monkey (Macaca fascicularis)
In short: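 Female Cynomolgus monkeys (n = 3) got a single i.v. bolus of [14C]-test compound, 2.0 mg/kg. Urine and feces were collected 0–8 h, 8–24 h, then in 24-h intervals to 120 h. Both were counted by LSC as in the mouse study, with feces dried and combusted first. Excretion was expressed as % of radioactive dose.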

[4] = NADPH-dependent metabolism by mouse liver microsomes; format: in vitro ADME; conditions: mice, 10 and 100 µM, up to 6 h
[5] = tested on: human suspension hepatocytes; experiment: Uptake into human suspension hepatocytes; format: in vitro ADME
In short: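 Cryopreserved human hepatocytes in suspension, transporter function verified by the supplier. Test compound was applied at 10 μmol/L, 250 μmol/L and 10 mmol/L for 1 to 30 or 90 min. Cells were separated from buffer by the oil-layer method, and drug in both compartments was quantified over time by LC/MS/MS. Nonspecific transporter inhibition used rifampicin 20 μmol/L, cyclosporine A 20 μmol/L and quinidine 100 μmol/L.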

[6] = tested on: sandwich‐cultured human hepatocytes; experiment: Hepatobiliary disposition in sandwich-cultured human hepatocytes; format: in vitro ADME
In short: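 Sandwich-cultured human hepatocytes from three donor liver preparations, cultured 6 days. [14C]-test compound was applied at 10 and 250 μmol/L, with [3H]-taurocholate as transporter-function control and LDH release as cytotoxicity check. Radioactivity was read by LSC. Accumulation is mean ± SD of triplicate wells. BEI, CLbiliary, intracellular concentration and Cic/Cec were derived.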

[7] = human, male, 0–144 h, n = 5, listed as [^14C]‐cilengitide
[8] = 10 μM, donor 1, 20 min, mean ± SD of triplicate wells
[9] = 10 μM, donor 2, 20 min, mean ± SD of triplicate wells
[10] = 10 μM, donor 3, 20 min, mean ± SD of triplicate wells
[11] = 10 μM, mean ± standard error of 3 donors, 20 min
[12] = 250 μM, donor 1, 20 min, mean ± SD of triplicate wells
[13] = 250 μM, donor 2, 20 min, mean ± SD of triplicate wells
[14] = 250 μM, donor 3, 20 min, mean ± SD of triplicate wells
[15] = 250 μM, mean ± standard error of 3 donors, 20 min

CC(C)[C@H]1C(=O)N[C@@H](CCCN=C(N)N)C(=O)NCC(=O)N[C@@H](CC(=O)O)C(=O)N[C@H](Cc2ccccc2)C(=O)N1C [cilengitide, cyclo‐(Asp‐D‐Phe‐N‐MeVal‐Arg‐Gly)]
dose recovered in urine as unchanged drug ([1]; human volunteers): 77.5% | Excretion of radioactivity in feces ([1]; human, male, 0–24 h, n = 5): ∼9.0 % dose | Excretion of radioactivity, total ([1]; human, male, 0–24 h, n = 5): ∼87 % dose | Excretion of radioactivity in feces ([1]; human, male, 0–144 h, n = 5): 15.5 % dose | Excretion of radioactivity in urine ([1]; human, male, 0–144 h, n = 5): 79 % dose | Excretion of radioactivity in feces [1, 7]: 15.5 ^d % dose | Excretion of radioactivity in urine [1, 7]: 79.0 ^d % dose | extent of renal excretion ([1]; human): ~ 80% | components found in human plasma and urine [1]: parent compound was the only component found | renal clearance compared with creatinine clearance of each subject [1]: below the creatinine clearance | cell toxicity (LDH in cell culture medium) [2]: does not cause cell toxicity | extent of renal excretion [3]: 56% | metabolism by liver microsomes [4]: poorly metabolized | active uptake in human hepatocytes [5]: no active uptake | dependency of uptake on drug concentration ([5]; 10 μmol/L, 250 μmol/L and 10 mmol/L): no clear dependency on drug concentration | effect of inhibitor cocktail on distribution into hepatocytes ([5]; 20 μmol/L rifampicin, 20 μmol/L cyclosporine A, 100 μmol/L quinidine): no relevant inhibition | time after which distribution into hepatocytes was almost complete ([5]; human suspension hepatocytes): 1 to 4 min | uptake into human hepatocytes ([5]; suspension, 10 μmol/L, 250 μmol/L and 10 mmol/L): minor | biliary efflux (as determined by BEI and CLbil) [6]: negligible | BEI ([6]; 10 μM, donor 1, 20 min): 2.42% | CLbiliary ([6]; 10 μM, donor 1, 20 min): 7.2 mL/day/kg | Intracellular concentration ([6]; 10 μM, donor 1, 20 min): 1.70 µM | Cellular accumulation Avg. [6, 8]: 13.7 ± 1.8 pmol/mg | Total accumulation Avg. [6, 8]: 14.0 ± 1.5 pmol/mg | BEI ([6]; 10 μM, donor 2, 20 min): 2.30% | CLbiliary ([6]; 10 μM, donor 2, 20 min): 5.8 mL/day/kg | Intracellular concentration ([6]; 10 μM, donor 2, 20 min): 0.52 µM | Cellular accumulation Avg. [6, 9]: 4.17 ± 0.33 pmol/mg | Total accumulation Avg. [6, 9]: 4.27 ± 0.46 pmol/mg | BEI ([6]; 10 μM, donor 3, 20 min): 16.6% | CLbiliary ([6]; 10 μM, donor 3, 20 min): 18.7 mL/day/kg | Intracellular concentration ([6]; 10 μM, donor 3, 20 min): 0.56 µM | Cellular accumulation Avg. [6, 10]: 4.53 ± 0.38 pmol/mg | Total accumulation Avg. [6, 10]: 5.44 ± 3.31 pmol/mg | BEI [6, 11]: 7.12 ± 4.76% | CLbiliary [6, 11]: 10 ± 4.3 mL/day/kg | Cellular accumulation Avg. [6, 11]: 7.47 ± 3.12 pmol/mg | Intracellular concentration [6, 11]: 0.926 ± 0.386 µM | Total accumulation Avg. [6, 11]: 7.90 ± 3.07 pmol/mg | BEI ([6]; 250 μM, donor 1, 20 min): 20.4% | CLbiliary ([6]; 250 μM, donor 1, 20 min): 40.3 mL/day/kg | Intracellular concentration ([6]; 250 μM, donor 1, 20 min): 22.7 µM | Cellular accumulation Avg. [6, 12]: 183 ± 27 pmol/mg | Total accumulation Avg. [6, 12]: 230 ± 28 pmol/mg | BEI ([6]; 250 μM, donor 2, 20 min): 8.75% | CLbiliary ([6]; 250 μM, donor 2, 20 min): 7.2 mL/day/kg | Intracellular concentration ([6]; 250 μM, donor 2, 20 min): 10.4 µM | Cellular accumulation Avg. [6, 13]: 84.0 ± 12.1 pmol/mg | Total accumulation Avg. [6, 13]: 92.1 ± 5.7 pmol/mg | BEI ([6]; 250 μM, donor 3, 20 min): 15.6% | CLbiliary ([6]; 250 μM, donor 3, 20 min): 18.7 mL/day/kg | Intracellular concentration ([6]; 250 μM, donor 3, 20 min): 15.2 µM | Cellular accumulation Avg. [6, 14]: 122 ± 14 pmol/mg | Total accumulation Avg. [6, 14]: 145 ± 5.9 pmol/mg | BEI [6, 15]: 14.9 ± 3.4% | CLbiliary [6, 15]: 21.6 ± 10 mL/day/kg | Cellular accumulation Avg. [6, 15]: 130 ± 29 pmol/mg | Intracellular concentration [6, 15]: 16.1 ± 3.6 µM | Total accumulation Avg. [6, 15]: 156 ± 3 pmol/mg | biotransformation by HPLC analysis of supernatant and cell lysate ([6]; 250 μmol/L, 6 and 24 h): no indication for biotransformation | Intracellular concentration ([6]; exposure at 10 μmol/L): 0.926 ± 0.386 µM | Intracellular concentration ([6]; exposure at 250 μmol/L): 16.1 ± 3.6 µM
